The source of these data is ChEMBL document CHEMBL1127378, “Influence of lipophilicity on the biological activity of cyclic pseudopeptide NK-2 receptor antagonists” (J Med Chem, 1994).

Each structure is given as a SMILES string. Where a SMILES comes first, the peptide text is derived from it. [ ]: non-standard residue; d: D form. Cha = N[C@@H](CC1CCCCC1)C(=O)O; βAla = NCCC(=O)O

Test [1] can be described thus: Tested for capacity factors by reversed phase HPLC (C18, solvent system 1).
Test [2] addresses T1, Substance-K receptor (Mesocricetus auratus, UniProt P51144).
T1 sequence (P51144 whole entry): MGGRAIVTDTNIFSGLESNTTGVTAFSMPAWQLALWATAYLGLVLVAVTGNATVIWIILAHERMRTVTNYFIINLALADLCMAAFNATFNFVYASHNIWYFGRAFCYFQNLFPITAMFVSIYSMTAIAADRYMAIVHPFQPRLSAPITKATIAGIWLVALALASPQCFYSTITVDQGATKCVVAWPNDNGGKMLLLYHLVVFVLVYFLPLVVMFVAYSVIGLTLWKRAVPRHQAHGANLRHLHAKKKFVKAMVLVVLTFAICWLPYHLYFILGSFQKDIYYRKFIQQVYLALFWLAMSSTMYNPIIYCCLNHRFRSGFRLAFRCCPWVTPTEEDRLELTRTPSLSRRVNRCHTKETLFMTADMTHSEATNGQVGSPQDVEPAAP
Nature of the test: Tested for antagonist activity at NK-2 tachykinin receptors in hamster trachea. The class given is functional. Conditions: for Kb: read-out: pA2 (converted). An outline of the steps:
(§1)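 Isolated tissues from male New Zealand rabbits (2.5-3 kg) or male Syrian golden hamsters (90-130 g). Endothelium-denuded pulmonary artery strips (rabbit) or tracheal rings (hamster) were used for isometric tension in oxygenated (96% O2/4% CO2) Krebs. Thiorphan, captopril and bestatin were added 15 min before agonist. Cumulative NKA curves were repeated after 15 min antagonist incubation, with one concentration per experiment and at least three concentrations. pA2 came from constrained Schild plots (≥9 experiments).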

Test [3] concerns the target T2, Substance-K receptor (Oryctolagus cuniculus, UniProt P79218).
T2 sequence (P79218 whole entry): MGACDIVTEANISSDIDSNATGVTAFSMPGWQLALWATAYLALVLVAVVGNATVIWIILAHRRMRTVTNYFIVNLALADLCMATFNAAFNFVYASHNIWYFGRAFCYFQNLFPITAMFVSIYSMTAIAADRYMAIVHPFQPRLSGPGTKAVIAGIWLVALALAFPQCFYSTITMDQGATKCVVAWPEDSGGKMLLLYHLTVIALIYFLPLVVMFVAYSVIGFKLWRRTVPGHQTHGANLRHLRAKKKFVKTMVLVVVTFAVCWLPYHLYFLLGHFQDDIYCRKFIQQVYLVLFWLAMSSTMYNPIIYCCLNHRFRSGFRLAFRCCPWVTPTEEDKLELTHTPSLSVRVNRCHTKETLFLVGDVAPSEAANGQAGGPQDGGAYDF
Nature of the test: Antagonist activity at NK-2 tachykinin receptors in rabbit pulmonary artery. The class given is functional. The note with it: for Kb: read-out: pA2 (converted). Summed up: as §1

The target in test [4] is T3, Substance-K receptor (Oryctolagus cuniculus) (UniProt P79218).
T3 sequence (whole entry): T2 sequence (P79218 whole entry)

For test [5], the target named is T3, Substance-K receptor (Oryctolagus cuniculus). The note with it: filed as agonist.
Test [6] has as its target T2, Substance-K receptor. Nature of the test: Tested for antagonist activity at NK-2 tachykinin receptors in rabbit pulmonary artery. The note with it: read-out: pA2 (converted).

For `CC(C)C[C@@H]1CN[C@@H](CC(N)=O)C(=O)N[C@H](CCC(N)=O)C(=O)N[C@@H](Cc2c[nH]c3ccccc23)C(=O)N[C@H](Cc2ccccc2)C(=O)NCCC(=O)N1`, in test [1], the k' stood at 7.7.

On to `CC(C)C[C@@H]1CN[C@@H](CCCCNC(=O)OCc2ccccc2)C(=O)N[C@H](CCC(N)=O)C(=O)N[C@@H](Cc2c[nH]c3ccccc23)C(=O)N[C@H](Cc2ccccc2)C(=O)NCCC(=O)N1`, for which the k' in test [1] turned out to be 11.9. For the compound `CC(C)C[C@@H]1CN(C)[C@@H](CC2CCCCC2)C(=O)N[C@@H](CCC(N)=O)C(=O)N[C@@H](Cc2c[nH]c3ccccc23)C(=O)N[C@@H](Cc2ccccc2)C(=O)NCCC(=O)N1`, the figures for the Kb at Substance-K receptor [2] and at Substance-K receptor [3] were 3.8 nM and 117 nM, respectively.

The compound `CC(C)C[C@@H]1CN[C@@H](CCCCN)C(=O)N[C@H](CCC(N)=O)C(=O)N[C@@H](Cc2c[nH]c3ccccc23)C(=O)N[C@H](Cc2ccccc2)C(=O)NCCC(=O)N1` registered a pD2 in test [4] of 5.96. Also, the pA2 entry in test [5] was “Agonist”. In addition, the k' in test [1] is 6.8.

Regarding `CC(C)C[C@@H]1CN[C@@H](CCCCNC(=O)OCc2ccccc2)C(=O)N[C@@H](CCC(N)=O)C(=O)N[C@@H](Cc2c[nH]c3ccccc23)C(=O)N[C@@H](Cc2ccccc2)C(=O)NCCC(=O)N1`, the values for the Kb on Substance-K receptor [2] and on Substance-K receptor [3] were 6.76 nM and 129 nM, respectively. Regarding `CC(C)C[C@@H]1CN[C@@H](CCCCN)C(=O)N[C@@H](CCC(N)=O)C(=O)N[C@@H](Cc2c[nH]c3ccccc23)C(=O)N[C@@H](Cc2ccccc2)C(=O)NCCC(=O)N1`, the Kb on Substance-K receptor [2] was 309 nM. As to `CC(C)C[C@@H]1CN[C@@H](Cc2ccccc2)C(=O)N[C@@H](CCC(N)=O)C(=O)N[C@@H](Cc2c[nH]c3ccccc23)C(=O)N[C@@H](Cc2ccccc2)C(=O)NCCC(=O)N1`, the Kb was 18.6 nM at Substance-K receptor [2] and 79.4 nM on Substance-K receptor [3].

Regarding `CC(C)C[C@@H]1CN[C@@H](CC(C)C)C(=O)N[C@H](CCC(N)=O)C(=O)N[C@@H](Cc2c[nH]c3ccccc23)C(=O)N[C@H](Cc2ccccc2)C(=O)NCCC(=O)N1`, the k' in test [1] came out at 9.9.

In turn, `CC(C)C[C@@H]1CN(C)[C@@H](CC2CCCCC2)C(=O)N[C@H](CCC(N)=O)C(=O)N[C@@H](Cc2c[nH]c3ccccc23)C(=O)N[C@H](Cc2ccccc2)C(=O)NCCC(=O)N1` displayed a k' in test [1] of 13.1. For the compound `CC(C)C[C@@H]1CN[C@@H](CCC(=O)NCc2ccccc2)C(=O)N[C@H](CCC(N)=O)C(=O)N[C@@H](Cc2c[nH]c3ccccc23)C(=O)N[C@H](Cc2ccccc2)C(=O)NCCC(=O)N1`, the k' in test [1] stood at 11.1. As for `CC(C)C[C@@H]1CN[C@@H](Cc2ccc3ccccc3c2)C(=O)N[C@@H](CCC(N)=O)C(=O)N[C@@H](Cc2c[nH]c3ccccc23)C(=O)N[C@@H](Cc2ccccc2)C(=O)NCCC(=O)N1`, the pA2 on Substance-K receptor [2] worked out at 8.79; at Substance-K receptor [3], 7.37. Take `CC(C)C[C@@H]1CN[C@@H](CC2CCCCC2)C(=O)N[C@@H](CCC(N)=O)C(=O)N[C@@H](Cc2c[nH]c3ccccc23)C(=O)N[C@@H](Cc2ccccc2)C(=O)NCCC(=O)N1`: the Kb was 0.871 nM at Substance-K receptor [2] and 38.9 nM at Substance-K receptor [6]. `CC(C)C[C@@H]1CN[C@@H](CC(N)=O)C(=O)N[C@@H](CCC(N)=O)C(=O)N[C@@H](Cc2c[nH]c3ccccc23)C(=O)N[C@@H](Cc2ccccc2)C(=O)NCCC(=O)N1`: the Kb at Substance-K receptor [2] is 110 nM; on Substance-K receptor [3] it was 692 nM. For the compound `CSCC[C@@H]1NC[C@@H](CC(C)C)NC(=O)CCNC(=O)[C@H](Cc2ccccc2)NC(=O)[C@H](Cc2c[nH]c3ccccc23)NC(=O)[C@H](CCC(N)=O)NC1=O`, the Kb at Substance-K receptor [2] was 12.9 nM; at Substance-K receptor [3], 224 nM. The corresponding values for `CC(C)C[C@@H]1CN[C@@H](CC(C)C)C(=O)N[C@@H](CCC(N)=O)C(=O)N[C@@H](Cc2c[nH]c3ccccc23)C(=O)N[C@@H](Cc2ccccc2)C(=O)NCCC(=O)N1` are 15.8 nM and 112 nM. The like results for `CC(C)C[C@@H]1NC(=O)CCNC(=O)[C@H](Cc2ccccc2)NC(=O)[C@H](Cc2c[nH]c3ccccc23)NC(=O)[C@H](CCC(N)=O)NC(=O)[C@H](CC2CCCCC2)NC1=O` (cyclo([Cha]QWF[βAla]L)) were, in that order, 31.6 nM and 1450 nM.

Take `CSCC[C@@H]1NC[C@@H](CC(C)C)NC(=O)CCNC(=O)[C@@H](Cc2ccccc2)NC(=O)[C@H](Cc2c[nH]c3ccccc23)NC(=O)[C@@H](CCC(N)=O)NC1=O`: the k' in test [1] came to 9.6. The same measure, in the same setting: the value for `CC(C)C[C@@H]1CN[C@@H](Cc2ccc3ccccc3c2)C(=O)N[C@H](CCC(N)=O)C(=O)N[C@@H](Cc2c[nH]c3ccccc23)C(=O)N[C@H](Cc2ccccc2)C(=O)NCCC(=O)N1` was 12. `CC(C)C[C@@H]1CN[C@@H](CCC(=O)NCc2ccccc2)C(=O)N[C@@H](CCC(N)=O)C(=O)N[C@@H](Cc2c[nH]c3ccccc23)C(=O)N[C@@H](Cc2ccccc2)C(=O)NCCC(=O)N1`: the Kb on Substance-K receptor [2] is 0.55 nM; at Substance-K receptor [3], 15.5 nM.

`CC(C)C[C@@H]1CN[C@@H](CC(=O)O)C(=O)N[C@H](CCC(N)=O)C(=O)N[C@@H](Cc2c[nH]c3ccccc23)C(=O)N[C@H](Cc2ccccc2)C(=O)NCCC(=O)N1`: the k' in test [1] worked out at 7.9. Take `CC(C)C[C@@H]1CN[C@@H](CC2CCCCC2)C(=O)N[C@H](CCC(N)=O)C(=O)N[C@@H](Cc2c[nH]c3ccccc23)C(=O)N[C@H](Cc2ccccc2)C(=O)NCCC(=O)N1`: in test [1], the k' came out at 11.6. Same read-out and setting: the value for `CC(C)C[C@@H]1CN[C@@H](Cc2ccccc2)C(=O)N[C@H](CCC(N)=O)C(=O)N[C@@H](Cc2c[nH]c3ccccc23)C(=O)N[C@H](Cc2ccccc2)C(=O)NCCC(=O)N1` was 10.5. `CC(C)C[C@@H]1CN[C@@H](CC(=O)O)C(=O)N[C@@H](CCC(N)=O)C(=O)N[C@@H](Cc2c[nH]c3ccccc23)C(=O)N[C@@H](Cc2ccccc2)C(=O)NCCC(=O)N1`: the Kb at Substance-K receptor [2] was 67.6 nM; at Substance-K receptor [3] it was 1070 nM.
